ABHD4 inh: inhibits mouse alpha/beta hydrolase domain 4. inhibition, % at 8.92 µM. purified mABHD4, FP-Rh probe fluorescence polarization. Q8VD66. AID 720543. 0.54% of 370,000 active;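 active means inhibition exceeding the mean over every tested compound plus 3 SD, cut at about 30% in these data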;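 further: 0% = plate median of compound wells and 100% = S159A mutant with DMSO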
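System: mouse ABHD4 enzyme, wild type / Medium: HEPES pH 7.0, NaCl, Pluronic buffer / Reagent: FP-Rh activity-based fluorescent probe / Control set: S159A mutant high control, sample median low control / Detection: fluorescence polarization with parallel and perpendicular emission, 525/598 nm / Schedule: 45 min + 60 min at 25 °C / Compound dosing: 8.92 µM, single dose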
SIAE inh: human SIAE inhibition, primary screen; Q9HAT2; 0.69% of 370,000 active; SIAE FP-Rh probe binding, fluorescence polarization; inhibition, % at 9.66 µM;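 active means inhibition above a cutoff: mean of compounds within the control limits plus 3 SD of those, cut at about 17% in these data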;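 further: 0% = plate median of compound wells and 100% = probe without SIAE protein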
Target sequence (Q9HAT2 whole entry, looked up): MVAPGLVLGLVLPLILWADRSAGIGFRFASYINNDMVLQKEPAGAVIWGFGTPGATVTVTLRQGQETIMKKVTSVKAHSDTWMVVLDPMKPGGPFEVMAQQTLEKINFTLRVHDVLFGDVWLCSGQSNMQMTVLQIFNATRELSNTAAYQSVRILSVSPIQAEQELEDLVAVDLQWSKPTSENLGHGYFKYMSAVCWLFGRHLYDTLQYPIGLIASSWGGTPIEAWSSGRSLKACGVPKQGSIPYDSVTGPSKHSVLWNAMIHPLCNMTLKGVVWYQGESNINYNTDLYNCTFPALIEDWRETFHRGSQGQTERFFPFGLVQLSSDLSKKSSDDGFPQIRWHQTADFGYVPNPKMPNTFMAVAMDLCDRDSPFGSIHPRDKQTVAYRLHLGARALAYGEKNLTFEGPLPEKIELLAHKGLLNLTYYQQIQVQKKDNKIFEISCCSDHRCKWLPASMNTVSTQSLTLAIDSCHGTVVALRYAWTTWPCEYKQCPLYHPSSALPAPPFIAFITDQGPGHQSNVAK
PRMT1 inh: inhibitors of human PRMT1 | Q99873 | recombinant PRMT1, activity-based probe fluorescence polarization | inhibition, % at 2.79 µM | 1.3% of 370,000 active;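 active means inhibition above about 21% made by adding two undisclosed values, limit read from the data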
HTRA1 inhibitor: inhibitors of human serine peptidase HTRA1. recombinant HTRA1, FP-rhodamine activity-based probe, fluorescence polarization. inhibition, % at 5.96 µM. 0.5% of 340,000 active. AID 504803; in the data active means inhibition above about 36%;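 further: 0% = enzyme with DMSO and 100% = wells lacking enzyme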
TCR CD3 inh: human TCR-CD3 binding inhibition | TAMRA-labeled TCR probe fluorescence, biochemical | 0.37% of 360,000 active | inhibition, % at 9.4 µM; in the data active means inhibition above about 19%;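 further: recombinant mutant TCR 2C K166C tagged with TAMRA read by polarization; 0% = receptor in buffer alone and 100% = receptor with positive control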
PRMT1 inh conf: PRMT1 (human) inhibition, FP confirmation. shares compounds with PRMT1 inh. recombinant His-PRMT1, activity-based probe fluorescence polarization. inhibition, % at 2.79 µM. 42% of 3,300 active. AID 687036;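 active means mean inhibition across replicates above the hit cutoff derived for the earlier primary screen, cut at about 22% in these data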
An asterisk follows results filed as active; . = no result shown. The list is not random: actives were taken first. Their share in the collection is about 2.5%.

SMILES | ABHD4 inh | SIAE inh | PRMT1 inh | HTRA1 inhibitor | TCR CD3 inh | PRMT1 inh conf
CC(C)C[C@H](NC1(C(=O)NC2CCCCC2)CCCCC1)C(=O)NCCc1c[nH]c2ccccc12 | 5.1 | 10.8 | 0.8 | . | . | .
COC(=O)C1=C(C)NC(=S)NC1c1ccc(-c2ccccc2C(=O)OC)o1 (stereo unspecified) | 6.2 | 3.4 | 30.6* | -6.8 | 3.7 | 16.5
COc1ccc(N2C(=O)CC(Sc3nnnn3-c3ccc(F)cc3)C2=O)cc1 (stereo unspecified) | 1.3 | 1.8 | 50.7* | -6.0 | -1.3 | 64.2*
COc1ccc(-c2sc3ccccc3c2-c2ccc(OCCN3CCCCC3)cc2)cc1 | 11.0 | 4.2 | 3.3 | -18.9 | 2.3 | .
CCc1nc2ccc(C(=O)Nc3cc(-c4ccccc4)ccc3OC)cn2c1N(CC)CCN(C)C | 20.2 | -6.2 | -1.8 | . | -7.2 | .
Cc1cnc(NC(=O)CCCc2nc3ccccc3s2)s1 | -7.4 | -0.4 | 49.2* | -8.9 | -4.5 | 20.6
Cc1ccccc1N1CC(=O)N(c2ccccc2C)CC1=O | -2.1 | 1.4 | 0.1 | 2.4 | 5.2 | .
COc1ccc(C(=S)N2CCN(C)CC2)cc1 | -0.3 | -0.9 | 29.9* | -5.3 | 1.9 | 8.3
CCN1C(=O)[C@H]2[C@H]3CN=C(SCC(=O)c4ccccc4)N3[C@@](CC)(C(=O)OC)[C@H]2C1=O | 1.1 | 3.4 | 69.0* | 0.2 | -7.3 | 44.4*
COC(=O)[C@]12C[C@H](CC(=O)NCc3cccc4ccccc34)C(=O)N(Cc3ccc(Cl)cc3Cl)C1=C[C@H](COCc1ccccc1)O[C@@H]2C | -10.4 | -9.0 | 68.4* | . | . | 0.9
C/C(CCc1ccccc1)=N\NC(=S)NCCc1ccccc1 | 0.8 | -5.2 | 0.6 | -17.9 | 3.7 | .
COC(=O)c1c(C)[nH]c(C=Nc2ccc(OC)cc2)c1C | 0.9 | -4.8 | 3.3 | -0.1 | -3.7 | .
COC(=O)c1cc(S(=O)(=O)N2CCN(c3ccccc3Cl)CC2)cn1C | -3.4 | -1.1 | 2.0 | . | . | .
Cc1ccc(CNS(=O)(=O)c2cc(F)ccc2CN2C(=O)c3cccnc3C2=O)o1 | -0.3 | 1.3 | 25.0* | -0.2 | -9.9 | -0.4
O=C(N[C@@H](Cc1ccccc1)C(=O)NCP(=O)(O)OC(Cc1ccccc1)C(=O)O)OCc1ccccc1 (stereo partly specified) | 0.8 | 1.5 | 5.1 | . | . | .
CC(C)(C)c1cc(NCCCn2ccnc2)n2ncc(-c3ccc(Cl)cc3)c2n1 | 11.8 | 11.2 | -2.0 | 6.8 | 1.0 | .
CC(C)OC(=O)CSc1nnc(-c2ccc(C(C)(C)C)cc2)n1N | 6.1 | 0.2 | 52.9* | 7.5 | -0.4 | 59.7*
CN1C2=N[C@H](c3ccccc3Br)CC(=O)N2/C(=C\c2ccccc2)[C@@H]1c1ccccc1 | -9.2 | -3.4 | -2.9 | . | . | .
COc1ccc(-c2noc(-c3ccc4c(c3)OCO4)n2)cc1 | -1.9 | -0.6 | -0.3 | -2.2 | -2.6 | .
CN(C(=O)NC1CCCCC1)[C@H]1C[C@H]2c3[nH]c4ccccc4c3CCN2C(=O)[C@H]1CO | 6.6 | -2.0 | 32.7* | 4.3 | 14.5 | 0.5
Cc1ccc(SC2=C(N(C)C)C(=O)c3ccccc3C2=O)cc1 | 28.4 | -1.4 | 52.4* | 22.7 | -7.0 | 49.2*
Cc1ccc(S(=O)(=O)CCSC(=N)N)cc1 | -1.0 | 2.9 | 25.0* | 3.8 | 5.6 | 6.8
CCOC(=O)[C@@]12CCC3=C1N(CCC3)C(=O)[C@H](CC(=O)NCCCOC)C2 | -10.9 | 2.0 | 5.9 | . | . | .
O=c1ccc2cc3c4c(c2o1)CCCN4CCC3 | 16.2 | 3.9 | 71.7* | 12.3 | 5.7 | 66.5*
Cc1cccc(Nc2nc(N)nc(N)c2N=O)c1 | 5.1 | -7.8 | 0.4 | 5.5 | 4.2 | .
SMILES | ABHD4 inh | SIAE inh | PRMT1 inh | HTRA1 inhibitor | TCR CD3 inh | PRMT1 inh conf
Cc1cccc2cc(C(c3nnnn3Cc3ccccc3)N3CCCc4ccccc43)c(=O)[nH]c12 (stereo unspecified) | 4.8 | 9.3 | 25.9* | 0.2 | 2.7 | -2.8
CCCC1CCC2(CC1)CCC2OC(=S)Nc1ccccc1C(F)(F)F (stereo unspecified) | -2.5 | 3.9 | -3.3 | . | . | .
COc1ccccc1C(=O)N1CCN(c2ccc(N3CCOCC3)nn2)CC1 | 6.3 | -2.5 | 38.4* | 7.3 | -7.0 | -4.5
COc1ccc(NC(=O)COC(=O)Cc2ccsc2)c(OC)c1 | -6.5 | 3.4 | -2.9 | -1.6 | -1.2 | .
O=C1c2ccccc2C(=O)N1S(=O)(=O)c1ccccc1 | 1.6 | -2.2 | -3.3 | 3.3 | 3.6 | .
COc1cc(NC(=O)c2ccno2)cc(C(=O)Nc2cccc(C(F)(F)F)c2)c1 | -92.6 | -91.5 | 0.4 | -94.2 | 2.6 | .
O=C(O)c1ccc2ncsc2c1 | 1.8 | 2.1 | 24.9* | 7.1 | -1.1 | 13.4
CCN(CC)CCSc1nc2c([nH]1)c(=S)n(C)c(=O)n2C | -2.0 | -0.6 | 41.9* | 4.5 | -3.7 | 2.7
O=C([C@@H]1C[C@H]1c1ccccc1)N1CC[C@H]2[C@H](CCCN2Cc2ccccc2)C1 | 3.9 | -1.4 | 2.4 | . | . | .
CCN1C(=O)[C@H]2[C@H]3CN=C(SCc4ccccc4)N3[C@@](CC)(C(=O)OC)[C@H]2C1=O | 4.8 | 0.2 | -0.6 | 4.5 | -2.9 | .
COC(=O)[C@H](C(C)C)N1Cc2nnn(Cc3ccc(C)cc3)c2-c2cc(F)ccc2S1(=O)=O | -1.6 | -5.7 | -2.1 | . | . | .
COC(=O)C(NNc1ccccc1C)(NC(=O)c1ccc(F)cc1)C(F)(F)F (stereo unspecified) | 0.0 | 1.4 | 49.7* | -3.2 | 0.2 | 10.5
O=C(SCC(O)C(O)CS)c1cccs1 (stereo unspecified) | -4.1 | 2.2 | 65.0* | -5.7 | 7.3 | 54.2*
O=C(NC1CCCCN(Cc2cccc(Cl)c2)C1=O)c1ccccn1 (stereo unspecified) | 3.6 | -1.4 | 2.9 | . | . | .
CC(=O)N1CCN(c2ncnc3sc(-c4ccccc4)cc23)CC1 | -2.1 | -8.8 | -5.9 | 10.2 | -1.8 | .
CCn1c(C(=O)N2CCc3ccccc3C2)cc2sccc21 | -4.0 | 10.8 | 25.4* | -5.6 | -7.2 | 13.5
CN(C)C(=O)c1ccc(SC(=S)NCc2ccccc2)cc1 | 8.0 | -1.1 | 58.6* | . | 5.3 | 69.5*
O=C(CCCc1nc2ccccc2s1)Nc1nccs1 | -6.5 | -3.0 | 40.5* | 0.5 | -3.6 | 13.9
COc1ccc(N2C(=O)CS(=O)C(c3ccccc3)C2=O)cc1 (stereo unspecified) | -4.7 | -2.6 | 95.0* | -0.8 | 0.0 | 97.2*
O=C(c1ccccc1)N1N=C(c2cccs2)CC1c1ccccc1O (stereo unspecified) | -21.9 | -10.9 | -7.4 | -42.1 | 4.8 | .
O=[N+]([O-])c1cccc(N=Cc2sc3ccccc3c2O)c1 | 0.7 | 4.7 | 40.3* | . | -7.8 | 25.0*
Fc1cccc(Cc2c(-c3ccco3)nc3c(Cl)cc(C(F)(F)F)cn23)c1 | 2.7 | -2.9 | 37.7* | . | -0.6 | 23.1*
O=C(CC(SCCO)c1ccc2c(c1)OCO2)c1ccco1 (stereo unspecified) | 6.7 | -2.9 | 39.2* | -1.3 | 4.2 | 44.3*
COc1ccc([N+](=O)[O-])c(S(=O)(=O)c2ccc(Cl)cc2)n1 | 0.2 | 3.6 | 20.8 | 4.7 | 5.7 | .
O=C(N/N=C/c1ccc(N2CCCCC2)o1)c1ccccc1[N+](=O)[O-] | 10.8 | 8.3 | 31.4* | 5.9 | 0.7 | 5.3
COc1ccc(CN2C(=O)c3cccnc3C2=O)cc1S(=O)(=O)NCc1ccc(C)o1 | 0.0 | 6.5 | 41.2* | -0.9 | -3.8 | -1.3
CCc1ccc(NC(=O)COC(=O)/C=C/c2ccco2)cc1 | -8.8 | -4.1 | 28.4* | -5.7 | -3.7 | -1.3

Assay outcomes deposited in PubChem by The Scripps Research Institute Molecular Screening Center.
